{
  "source": "ChEMBL document CHEMBL1148130",
  "about": "“Derrisin, a new rotenoid from Derris malaccensis plain and anti-Helicobacter pylori activity of its related constituents” (2002)",
  "key": {"[1]": {"tested_on": "Helicobacter pylori", "assay": "Antibacterial activity against Helicobacter pylori 31A after 48 hrs by serial doubling dilution method", "assay_type": "functional", "summary_of_the_method": "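H. pylori strain 31 A (stomach ulcer isolate) in brain-heart infusion broth with 10% fetal bovine serum, grown in test tubes under 10% CO2, 5% O2 and 85% N2 at 37 °C. Serial doubling dilutions made in 10% aqueous DMSO and added as 10% of the medium, with 5% culture inoculum. Incubated 37 °C for 48 h. MIC taken as the lowest concentration with no visible growth.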"}, "[2]": {"tested_on": "Bacillus subtilis", "assay": "Antibacterial activity against Bacillus subtilis ATCC 6633 at 625 ug/mL after 24 hrs by conventional well agar method", "assay_type": "functional, organism-based"}, "[3]": {"tested_on": "Micrococcus luteus", "assay": "Antibacterial activity against Micrococcus luteus ATCC 9341 at 625 ug/mL after 24 hrs by conventional well agar method", "assay_type": "functional, organism-based"}, "[4]": {"tested_on": "Bacteroides fragilis", "assay": "Antibacterial activity against Bacteroides fragilis ATCC 25285 at 625 ug/mL after 24 hrs by conventional well agar method", "assay_type": "functional, organism-based"}, "[5]": {"tested_on": "Escherichia coli", "assay": "Antibacterial activity against Escherichia coli ATCC 10536 at 625 ug/mL after 24 hrs by conventional well agar method", "assay_type": "functional, organism-based"}, "[6]": {"tested_on": "Pseudomonas aeruginosa", "assay": "Antibacterial activity against Pseudomonas aeruginosa ATCC 9027 at 625 ug/mL after 24 hrs by conventional well agar method", "assay_type": "functional, organism-based"}, "[7]": {"tested_on": "Candida albicans", "assay": "Antifungal activity against Candida albicans ATCC 10231 at 625 ug/mL after 24 hrs by conventional well agar method", "assay_type": "functional, organism-based"}},
  "note": "The source made the active and inactive calls. The rule behind the calls is not given here.",
  "data": [
    {"smiles": "COc1cc2c(cc1OC)Oc1c(oc3c4c(ccc3c1=O)OC(C)(C)C=C4)CO2", "values": [
      {"measurement": "MIC", "setting": "[1]", "value": 4, "unit": "µg/mL"},
      {"measurement": "Activity", "setting": "[2]", "value": "inactive"},
      {"measurement": "Activity", "setting": "[3]", "value": "inactive"},
      {"measurement": "Activity", "setting": "[4]", "value": "inactive"},
      {"measurement": "Activity", "setting": "[5]", "value": "inactive"},
      {"measurement": "Activity", "setting": "[6]", "value": "inactive"},
      {"measurement": "Activity", "setting": "[7]", "value": "inactive"}
    ]},
    {"smiles": "C=C(C)[C@H]1Cc2c(ccc3c2O[C@@H]2COc4cc(OC)c(OC)cc4[C@]2(O)C3=O)O1", "note": "[ROTENOLONE]", "values": [
      {"measurement": "MIC", "setting": "[1]", "value": 1.3, "unit": "µg/mL"},
      {"measurement": "Activity", "setting": "[2]", "value": "inactive"},
      {"measurement": "Activity", "setting": "[3]", "value": "inactive"},
      {"measurement": "Activity", "setting": "[4]", "value": "inactive"},
      {"measurement": "Activity", "setting": "[5]", "value": "inactive"},
      {"measurement": "Activity", "setting": "[6]", "value": "inactive"},
      {"measurement": "Activity", "setting": "[7]", "value": "inactive"}
    ]},
    {"smiles": "CC[C@H]1OC(=O)[C@H](C)[C@@H](O[C@H]2C[C@@](C)(OC)[C@@H](O)[C@H](C)O2)[C@H](C)[C@@H](O[C@@H]2O[C@H](C)C[C@H](N(C)C)[C@H]2O)[C@](C)(OC)C[C@@H](C)C(=O)[C@H](C)[C@@H](O)[C@]1(C)O", "note": "[CLARITHROMYCIN]", "values": [
      {"measurement": "MIC", "setting": "[1]", "value": 0.05, "unit": "µg/mL"},
      {"measurement": "Activity", "setting": "[2]", "value": "inactive"},
      {"measurement": "Activity", "setting": "[3]", "value": "inactive"},
      {"measurement": "Activity", "setting": "[4]", "value": "inactive"},
      {"measurement": "Activity", "setting": "[5]", "value": "inactive"},
      {"measurement": "Activity", "setting": "[6]", "value": "inactive"},
      {"measurement": "Activity", "setting": "[7]", "value": "inactive"}
    ]},
    {"smiles": "COc1cc2c(cc1OC)[C@@H]1C(=O)c3c(O)cc4c(c3O[C@@H]1CO2)C=CC(C)(C)O4", "note": "[TOXICAROL]", "values": [
      {"measurement": "MIC", "setting": "[1]", "value": 0.3, "unit": "µg/mL"},
      {"measurement": "Activity", "setting": "[2]", "value": "inactive"},
      {"measurement": "Activity", "setting": "[3]", "value": "inactive"},
      {"measurement": "Activity", "setting": "[4]", "value": "inactive"},
      {"measurement": "Activity", "setting": "[5]", "value": "inactive"},
      {"measurement": "Activity", "setting": "[6]", "value": "inactive"},
      {"measurement": "Activity", "setting": "[7]", "value": "inactive"}
    ]},
    {"smiles": "COc1cc2c(cc1OC)[C@@H]1C(=O)c3ccc4c(c3O[C@@H]1CO2)[C@H](O)[C@@H](O)C(C)(C)O4", "note": "[DERRISIN]", "values": [
      {"measurement": "MIC", "setting": "[1]", "value": 85, "unit": "µg/mL"},
      {"measurement": "Activity", "setting": "[2]", "value": "inactive"},
      {"measurement": "Activity", "setting": "[3]", "value": "inactive"},
      {"measurement": "Activity", "setting": "[4]", "value": "inactive"},
      {"measurement": "Activity", "setting": "[5]", "value": "inactive"},
      {"measurement": "Activity", "setting": "[6]", "value": "inactive"},
      {"measurement": "Activity", "setting": "[7]", "value": "inactive"}
    ]},
    {"smiles": "COc1cc2c(cc1OC)[C@@H]1C(=O)c3ccc4c(c3O[C@@H]1CO2)C=CC(C)(C)O4", "note": "[DEGUELIN]", "values": [
      {"measurement": "MIC", "setting": "[1]", "value": 0.6, "unit": "µg/mL"},
      {"measurement": "Activity", "setting": "[2]", "value": "inactive"},
      {"measurement": "Activity", "setting": "[3]", "value": "inactive"},
      {"measurement": "Activity", "setting": "[4]", "value": "inactive"},
      {"measurement": "Activity", "setting": "[5]", "value": "inactive"},
      {"measurement": "Activity", "setting": "[6]", "value": "inactive"},
      {"measurement": "Activity", "setting": "[7]", "value": "inactive"}
    ]},
    {"smiles": "C=C(C)[C@H]1Cc2c(ccc3c2O[C@@H]2COc4cc(OC)c(OC)cc4[C@@H]2C3=O)O1", "note": "[ROTENONE]", "values": [
      {"measurement": "MIC", "setting": "[1]", "value": 1.3, "unit": "µg/mL"},
      {"measurement": "Activity", "setting": "[2]", "value": "inactive"},
      {"measurement": "Activity", "setting": "[3]", "value": "inactive"},
      {"measurement": "Activity", "setting": "[4]", "value": "inactive"},
      {"measurement": "Activity", "setting": "[5]", "value": "inactive"},
      {"measurement": "Activity", "setting": "[6]", "value": "inactive"},
      {"measurement": "Activity", "setting": "[7]", "value": "inactive"}
    ]},
    {"smiles": "COc1cc2c(cc1OC)-c1c(oc3c4c(ccc3c1=O)OC(C)(C)C=C4)CO2", "note": "[DEHYDRODEGUELIN]", "values": [
      {"measurement": "MIC", "setting": "[1]", "value": 4, "unit": "µg/mL"},
      {"measurement": "Activity", "setting": "[2]", "value": "inactive"},
      {"measurement": "Activity", "setting": "[3]", "value": "inactive"},
      {"measurement": "Activity", "setting": "[4]", "value": "inactive"},
      {"measurement": "Activity", "setting": "[5]", "value": "inactive"},
      {"measurement": "Activity", "setting": "[6]", "value": "inactive"},
      {"measurement": "Activity", "setting": "[7]", "value": "inactive"}
    ]},
    {"smiles": "COc1cc2c(cc1OC)[C@]1(O)C(=O)c3ccc4c(c3O[C@@H]1CO2)[C@H](O)[C@@H](O)C(C)(C)O4", "values": [
      {"measurement": "MIC", "setting": "[1]", "value": "> 88", "unit": "µg/mL"},
      {"measurement": "Activity", "setting": "[2]", "value": "inactive"},
      {"measurement": "Activity", "setting": "[3]", "value": "inactive"},
      {"measurement": "Activity", "setting": "[4]", "value": "inactive"},
      {"measurement": "Activity", "setting": "[5]", "value": "inactive"},
      {"measurement": "Activity", "setting": "[6]", "value": "inactive"},
      {"measurement": "Activity", "setting": "[7]", "value": "inactive"}
    ]},
    {"smiles": "COc1cc2c(cc1OC)[C@]1(O)C(=O)c3ccc4c(c3O[C@@H]1CO2)C=CC(C)(C)O4", "note": "[TEPHROSIN]", "values": [
      {"measurement": "MIC", "setting": "[1]", "value": 0.3, "unit": "µg/mL"},
      {"measurement": "Activity", "setting": "[2]", "value": "inactive"},
      {"measurement": "Activity", "setting": "[3]", "value": "inactive"},
      {"measurement": "Activity", "setting": "[4]", "value": "inactive"},
      {"measurement": "Activity", "setting": "[5]", "value": "inactive"},
      {"measurement": "Activity", "setting": "[6]", "value": "inactive"},
      {"measurement": "Activity", "setting": "[7]", "value": "inactive"}
    ]},
    {"smiles": "COc1cc2c(cc1OC)[C@@H]1C(=O)c3ccc4occc4c3O[C@@H]1CO2", "note": "[ELLIPTONE]", "values": [
      {"measurement": "MIC", "setting": "[1]", "value": 3, "unit": "µg/mL"},
      {"measurement": "Activity", "setting": "[2]", "value": "inactive"},
      {"measurement": "Activity", "setting": "[3]", "value": "inactive"},
      {"measurement": "Activity", "setting": "[4]", "value": "inactive"},
      {"measurement": "Activity", "setting": "[5]", "value": "inactive"},
      {"measurement": "Activity", "setting": "[6]", "value": "inactive"},
      {"measurement": "Activity", "setting": "[7]", "value": "inactive"}
    ]},
    {"smiles": "C=C(C)[C@H]1Cc2c(ccc3c(=O)c4c(oc23)COc2cc(OC)c(OC)cc2-4)O1", "note": "[DEHYDROROTENONE]", "values": [
      {"measurement": "MIC", "setting": "[1]", "value": 9.8, "unit": "µg/mL"},
      {"measurement": "Activity", "setting": "[2]", "value": "inactive"},
      {"measurement": "Activity", "setting": "[3]", "value": "inactive"},
      {"measurement": "Activity", "setting": "[4]", "value": "inactive"},
      {"measurement": "Activity", "setting": "[5]", "value": "inactive"},
      {"measurement": "Activity", "setting": "[6]", "value": "inactive"},
      {"measurement": "Activity", "setting": "[7]", "value": "inactive"}
    ]}
  ]
}
